Article PMC2219267 (The Journal of General Physiology, 1996)

Legend:
[1] = target: T1, band 3 (Homo sapiens, UniProt P02730); test: 125I iodide influx into red blood cells; format: cell-based
T1 sequence (P02730 1-911): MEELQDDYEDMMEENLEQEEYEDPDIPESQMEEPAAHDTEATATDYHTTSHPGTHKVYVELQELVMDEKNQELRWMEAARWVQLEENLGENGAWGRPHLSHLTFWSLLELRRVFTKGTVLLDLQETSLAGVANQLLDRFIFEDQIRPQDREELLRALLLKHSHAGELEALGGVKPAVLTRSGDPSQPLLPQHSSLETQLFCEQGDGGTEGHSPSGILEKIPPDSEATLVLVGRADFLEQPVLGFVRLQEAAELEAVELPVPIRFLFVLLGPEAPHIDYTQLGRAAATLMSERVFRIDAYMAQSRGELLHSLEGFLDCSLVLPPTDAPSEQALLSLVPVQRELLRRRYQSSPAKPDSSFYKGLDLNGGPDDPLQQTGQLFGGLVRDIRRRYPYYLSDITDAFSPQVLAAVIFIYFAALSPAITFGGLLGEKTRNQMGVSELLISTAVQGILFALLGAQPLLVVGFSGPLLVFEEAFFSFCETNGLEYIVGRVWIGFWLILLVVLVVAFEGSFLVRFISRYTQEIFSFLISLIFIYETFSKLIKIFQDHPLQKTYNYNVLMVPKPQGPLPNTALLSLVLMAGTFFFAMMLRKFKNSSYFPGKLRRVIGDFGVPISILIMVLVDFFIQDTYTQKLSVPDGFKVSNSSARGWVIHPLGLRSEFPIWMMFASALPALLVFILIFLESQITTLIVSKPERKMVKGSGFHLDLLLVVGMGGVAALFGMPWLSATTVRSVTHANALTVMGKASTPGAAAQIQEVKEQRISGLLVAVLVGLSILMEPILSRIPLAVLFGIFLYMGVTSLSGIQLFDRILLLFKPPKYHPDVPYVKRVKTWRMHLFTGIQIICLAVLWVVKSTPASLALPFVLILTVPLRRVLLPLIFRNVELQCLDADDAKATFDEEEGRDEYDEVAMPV
In short: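 Heparinised human blood was washed three times in 150 KH (150 mM KCl, 24 mM sucrose, 20 mM Hepes, pH 7.2 at 0°C), with white cells aspirated, then held at 50% hematocrit. DIDS-treated cells received a 2 mM DIDS stock. Media mixed sucrose, KCl and KI with 5 mM buffer. Above pHo 11, cells were nystatin-loaded to 300 mM Cl-, and CAPS-buffered media were used.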

[2] = target: T1, band 3; test: 36Cl exchange flux inhibition in red blood cells, Dixon plots; format: cell-based; conditions: for ID50 for iodide in the medium with low Cl- concentration: 0°C; for DS·Clo (Dixon slope times [Clo]) / Dixon slope (DS) for Io inhibition of Cl- exchange / High/low: DS·Clo at the highest [Clo] divided by that at the given [Clo]: sucrose

I- influx as % of Cl- efflux ([1]; no citrate, [Clo] 0.28 mM, [Io] 2.2 mM, 0°C): less than 6%
half-saturation concentration for Io activation of I- influx ([1]; pH 10.6, 1.65 mM [Clo]): 26.4 ± 1.8 mM
I- influx as % of Cl- efflux ([1]; pH 11.5, 53 mM [Io], 16.5 mM [Clo]): 16%
I- influx as % of Cl- efflux ([1]; pHo 10.6, 1.65 mM [Clo], up to 15 mM [Io]): less than 10%
ID50 for iodide in the medium with low Cl- concentration ([2]; exp 60, pHo 7.2, Hepes, Cli 129 mM, low Clo 2.0 mM): 2.77 mM
DS·Clo (Dixon slope times [Clo]) ([2]; exp 60, pHo 7.2, Clo 2 mM): 0.0823
Dixon slope (DS) for Io inhibition of Cl- exchange ([2]; exp 60, pHo 7.2, Clo 2 mM): 0.0412
High/low: DS·Clo at the highest [Clo] divided by that at the given [Clo] ([2]; exp 60, pHo 7.2, Clo 2 mM): 4.69
DS·Clo (Dixon slope times [Clo]) ([2]; exp 60, pHo 7.2, Clo 150 mM): 0.386
Dixon slope (DS) for Io inhibition of Cl- exchange ([2]; exp 60, pHo 7.2, Clo 150 mM): 0.00257
ID50 for iodide in the medium with low Cl- concentration ([2]; exp 60, pHo 10.7, CHES, Cli 129 mM, low Clo 2.0 mM): 12.9 mM
DS·Clo (Dixon slope times [Clo]) ([2]; exp 60, pHo 10.7, Clo 2 mM): 0.1169
Dixon slope (DS) for Io inhibition of Cl- exchange ([2]; exp 60, pHo 10.7, Clo 2 mM): 0.0584
High/low: DS·Clo at the highest [Clo] divided by that at the given [Clo] ([2]; exp 60, pHo 10.7, Clo 2 mM): 1.79
DS·Clo (Dixon slope times [Clo]) ([2]; exp 60, pHo 10.7, Clo 150 mM): 0.2096
Dixon slope (DS) for Io inhibition of Cl- exchange ([2]; exp 60, pHo 10.7, Clo 150 mM): 0.0014
ID50 for iodide in the medium with low Cl- concentration ([2]; exp 60a, pHo 7.2, Hepes, Cli 149 mM, low Clo 1.0 mM): 2.44 mM
DS·Clo (Dixon slope times [Clo]) ([2]; exp 60a, pHo 7.2, Clo 1 mM): 0.0509
Dixon slope (DS) for Io inhibition of Cl- exchange ([2]; exp 60a, pHo 7.2, Clo 1 mM): 0.0509
High/low: DS·Clo at the highest [Clo] divided by that at the given [Clo] ([2]; exp 60a, pHo 7.2, Clo 1 mM): 6.67
DS·Clo (Dixon slope times [Clo]) ([2]; exp 60a, pHo 7.2, Clo 150 mM): 0.339
Dixon slope (DS) for Io inhibition of Cl- exchange ([2]; exp 60a, pHo 7.2, Clo 150 mM): 0.00226
ID50 for iodide in the medium with low Cl- concentration ([2]; exp 60a, pHo 10.7, CHES, Cli 149 mM, low Clo 2.0 mM): 22.6 mM
DS·Clo (Dixon slope times [Clo]) ([2]; exp 60a, pHo 10.7, Clo 2 mM): 0.1078
Dixon slope (DS) for Io inhibition of Cl- exchange ([2]; exp 60a, pHo 10.7, Clo 2 mM): 0.0539
High/low: DS·Clo at the highest [Clo] divided by that at the given [Clo] ([2]; exp 60a, pHo 10.7, Clo 2 mM): 2.13
DS·Clo (Dixon slope times [Clo]) ([2]; exp 60a, pHo 10.7, Clo 150 mM): 0.2300
Dixon slope (DS) for Io inhibition of Cl- exchange ([2]; exp 60a, pHo 10.7, Clo 150 mM): 0.00153
ID50 for iodide in the medium with low Cl- concentration ([2]; exp 61, pHo 11.6, CAPS, Cli 131 mM, low Clo 50 mM): 34.9 mM
DS·Clo (Dixon slope times [Clo]) ([2]; exp 61, pHo 11.6, Clo 50 mM): 0.2858
Dixon slope (DS) for Io inhibition of Cl- exchange ([2]; exp 61, pHo 11.6, Clo 50 mM): 0.00572
High/low: DS·Clo at the highest [Clo] divided by that at the given [Clo] ([2]; exp 61, pHo 11.6, Clo 50 mM): 0.94
DS·Clo (Dixon slope times [Clo]) ([2]; exp 61, pHo 11.6, Clo 150 mM): 0.2682
Dixon slope (DS) for Io inhibition of Cl- exchange ([2]; exp 61, pHo 11.6, Clo 150 mM): 0.00179
ID50 for iodide in the medium with low Cl- concentration ([2]; exp 61a, pHo 11.6, CAPS, Cli 144 mM, low Clo 28 mM): 46.6 mM
DS·Clo (Dixon slope times [Clo]) ([2]; exp 61a, pHo 11.6, Clo 27.5 mM): 0.2089
Dixon slope (DS) for Io inhibition of Cl- exchange ([2]; exp 61a, pHo 11.6, Clo 27.5 mM): 0.0076
High/low: DS·Clo at the highest [Clo] divided by that at the given [Clo] ([2]; exp 61a, pHo 11.6, Clo 27.5 mM): 0.77
DS·Clo (Dixon slope times [Clo]) ([2]; exp 61a, pHo 11.6, Clo I10 mM): 0.1613
Dixon slope (DS) for Io inhibition of Cl- exchange ([2]; exp 61a, pHo 11.6, Clo I10 mM): 0.00147
ID50 for iodide in the medium with low Cl- concentration ([2]; exp 64, pHo 8.66, CHES, Cli 138 mM, low Clo 0.9 mM): 3.06 mM
ID50 for iodide in the medium with low Cl- concentration ([2]; exp 64, pHo 9.9, CHES, Cli 138 mM, low Clo 2.2 mM): 7.48 mM
ID50 for iodide in the medium with low Cl- concentration ([2]; exp 64a, pHo 8.66, CHES, Cli 137 mM, low Clo 0.9 mM): 2.24 mM
ID50 for iodide in the medium with low Cl- concentration ([2]; exp 64a, pHo 9.9, CHES, Cli 137 mM, low Clo 2.2 mM): 7.57 mM
ID50 for iodide in the medium with low Cl- concentration ([2]; exp 67, pHo 8.5, CHES, Cli 144 mM, low Clo 0.6 mM): 2.18 mM
ID50 for iodide in the medium with low Cl- concentration ([2]; exp 70, pHo 7.2, Hepes, Cli 147 mM, low Clo 0.6 mM): 1.47 mM
DS·Clo (Dixon slope times [Clo]) ([2]; exp 70, pHo 7.2, Clo 0.59 mM): 0.0584
Dixon slope (DS) for Io inhibition of Cl- exchange ([2]; exp 70, pHo 7.2, Clo 0.59 mM): 0.0996
High/low: DS·Clo at the highest [Clo] divided by that at the given [Clo] ([2]; exp 70, pHo 7.2, Clo 0.59 mM): 5.52
DS·Clo (Dixon slope times [Clo]) ([2]; exp 70, pHo 7.2, Clo 110 mM): 0.322
Dixon slope (DS) for Io inhibition of Cl- exchange ([2]; exp 70, pHo 7.2, Clo 110 mM): 0.00293
ID50 for iodide in the medium with low Cl- concentration ([2]; exp 70, pHo 8.5, CHES, Cli 147 mM, low Clo 0.6 mM): 1.82 mM
ID50 for iodide in the medium with low Cl- concentration ([2]; exp 72, pHo 8.0, Hepes, Cli 129 mM, low Clo 0.9 mM): 1.82 mM
ID50 for iodide in the medium with low Cl- concentration ([2]; exp 72, pHo 9.2, CHES, Cli 129 mM, low Clo 0.9 mM): 4.19 mM
ID50 for iodide in the medium with low Cl- concentration ([2]; exp 74, pHo 8.5, CHES, Cli 156 mM, low Clo 1.1 mM): 2.10 mM
ID50 for iodide in the medium with low Cl- concentration ([2]; exp 80, pHo 9.2, CHES, Cli 142 mM, low Clo 0.9 mM): 3.88 mM
ID50 for iodide in the medium with low Cl- concentration ([2]; exp 81, pHo 8.5, Hepes, Cli 142 mM, low Clo 0.6 mM): 2.31 mM
ID50 for iodide in the medium with low Cl- concentration ([2]; exp 81, pHo 10, CHES, Cli 142 mM, low Clo 1.7 mM): 7.81 mM
ID50 for iodide in the medium with low Cl- concentration ([2]; exp 82, pHo 10, CHES, Cli 138 mM, low Clo 1.7 mM): 9.85 mM
Structure (SMILES): [I-].[K+] [iodide, potassium iodide]
